{"data": "Assay results gathered from unrelated publications", "target": "Macrophage-stimulating protein receptor (MST1R, Homo sapiens, UniProt Q04912)", "note": "Protocols differ between the studies behind these lines."}
{"test": "cell-free assay, competition with immobilised ligand", "setting": "1 µM", "remaining binding [%]": 100, "Structure (SMILES)": "Cc1nc(N2CC[C@@H](O)C2)ncc1-c1cc(C(F)(F)F)cc2[nH]ncc12"}
{"test": "binding, competition with immobilised ligand", "setting": "1 µM", "remaining binding [%]": 100, "Structure (SMILES)": "Nc1ncc2c(n1)-c1c([nH]c3ccc(C#CC4CC4)cc13)CCCC2"}
{"test": "cell-free assay, competition with immobilised ligand", "setting": "1 µM", "remaining binding [%]": 96, "Structure (SMILES)": "O=C(O)[C@H]1[C@H](Cn2nnc3ccccc3c2=O)CC[C@@H]1C(=O)c1ccc(OCCC2CCOCC2)cc1"}
{"test": "binding", "setting": "1 µM", "remaining binding [%]": 100, "Structure (SMILES)": "CC1CCCN1c1nccc(-c2cnn3ncccc23)n1 (stereo not drawn)"}
{"test": "binding, competition with immobilised ligand", "setting": "1 µM", "remaining binding [%]": 100, "Structure (SMILES)": "O=C(Nc1c[nH]nc1C(=O)NC1CCNCC1)c1cc(F)cc(F)c1"}
{"test": "binding", "setting": "1 µM", "remaining binding [%]": 100, "Structure (SMILES)": "C[C@@H]1CCN(c2nccc(-c3cnn4ncccc34)n2)C1"}
{"test": "cell-free assay, competition with immobilised ligand", "setting": "1 µM", "remaining binding [%]": 100, "Structure (SMILES)": "c1ccc(N2CCN(Cc3nc4ccccc4[nH]3)CC2)nc1"}
{"test": "cell-free assay, competition with immobilised ligand", "setting": "5 µM", "remaining binding [%]": 100, "Structure (SMILES)": "COc1ncc2cc3ccccc3nc2c1C#N"}
{"test": "binding, competition with immobilised ligand", "setting": "0.1 µM", "remaining binding [%]": 83, "Structure (SMILES)": "C[C@@H](c1ccc(-n2cnc3c(N)ncnc32)cc1)N1CCc2nn(C)c(Cc3ccccc3)c2C1=O"}
{"test": "binding, competition with immobilised ligand", "setting": "1 µM", "remaining binding [%]": 56, "Structure (SMILES)": "O=C(c1ccc(Nc2ncc(Cl)c(-c3cc4ccccc4s3)n2)cc1)N1CCC(N2CCCC2)CC1"}
{"test": "cell-free assay, competition with immobilised ligand", "setting": "0.1 µM", "remaining binding [%]": 74, "Structure (SMILES)": "Cc1c[nH]c2nccc(Oc3c(F)cc(Nc4cc(Cl)nc(N)n4)cc3F)c12"}
{"test": "binding, competition with immobilised ligand", "setting": "1 µM", "remaining binding [%]": 43, "Structure (SMILES)": "O=C(c1ccc(Nc2ncc(Cl)c(-c3ccc(Cl)s3)n2)cc1)N1CCC(N2CCCC2)CC1"}
{"test": "binding", "setting": "1 µM", "remaining binding [%]": 100, "Structure (SMILES)": "F[C@@H]1CCN(c2nccc(-c3cnn4ncccc34)n2)C1"}
{"test": "binding, competition with immobilised ligand", "setting": "10 µM", "remaining binding [%]": 78, "Structure (SMILES)": "c1cncc(-c2cccc(Nc3nccc(NC4CCCCC4)n3)c2)c1"}
{"test": "binding, competition with immobilised ligand", "setting": "1 µM", "remaining binding [%]": 88, "Structure (SMILES)": "O=C(c1ccc(Nc2nccc(-c3cc4ccccc4s3)n2)cc1)N1CCC(N2CCCC2)CC1"}
{"test": "binding", "setting": "1 µM", "remaining binding [%]": 100, "Structure (SMILES)": "COc1ccnn2ncc(-c3ccnc(N(C)C)n3)c12"}
{"test": "binding, competition with immobilised ligand", "setting": "1 µM", "remaining binding [%]": 100, "Structure (SMILES)": "COc1cnc(Nc2cccc(S(N)(=O)=O)c2)nc1N1CCN(c2ccccc2)C(=O)C1"}
{"test": "binding", "setting": "1 µM", "remaining binding [%]": 100, "Structure (SMILES)": "N[C@@H]1CCN(c2nccc(-c3cnn4ncccc34)n2)C1"}
{"test": "cell-free assay, competition with immobilised ligand", "setting": "1 µM", "remaining binding [%]": 100, "Structure (SMILES)": "C[C@@]1(Cc2ccc(C#N)cc2)C(=O)N(c2cc(Cl)cc(Cl)c2)c2ncc(C(=O)NC3(c4nc(C5CCC5)no4)CC3)n21"}
{"test": "binding", "setting": "1 µM", "remaining binding [%]": 100, "Structure (SMILES)": "CN(CCCC(F)(F)F)c1nccc(-c2cnn3ncccc23)n1"}
{"test": "cell-free assay, competition with immobilised ligand", "setting": "0.1 µM", "remaining binding [%]": 100, "Structure (SMILES)": "CNC(=O)c1ccc(Nc2ncc(C(F)(F)F)c(NCc3nccnc3N(C)S(C)(=O)=O)n2)cc1"}
